Measured values of several laboratories.
Each line is one published result; the experiments were not run side by side.
PLK4: Serine/threonine-protein kinase PLK4 (PLK4, Homo sapiens, UniProt O00444)
APLNR: Apelin receptor (APLNR, Homo sapiens, UniProt P35414)
ESR1: Estrogen receptor (ESR1, Homo sapiens, UniProt P03372)

SMILES	target	read-out	mode	method	pH	quantity	result
CC(C)C[C@H](NC(=O)[C@H](CC(C)C)NC(=O)[C@@H]1CCCN1C(=O)[C@H](C)NC(=O)[C@@H](NC(=O)[C@H](C)N)C(C)C)C(=O)N[C@@H](Cc1c[nH]cn1)C(=O)N[C@@H](CO)C(=O)N[C@H](C(=O)O)[C@@H](C)OP(=O)(O)O	PLK4	binding		MST	pH 8	Kd	39.8 nM
CC[C@H](C)[C@H](NC(=O)[C@H](CCSC)NC(=O)[C@H](CCC(N)=O)NC(=O)[C@H](CCCNC(=N)N)NC(=O)[C@H](Cc1ccccc1)NC(=O)CN)C(=O)N[C@@H](C)C(=O)N[C@@H](CCCNC(=N)N)C(=O)N[C@@H](C)C(=O)N[C@@H](CCCCN)C(=O)N[C@@H](Cc1ccc(O)cc1)C(=O)N[C@@H](CCC(N)=O)C(=O)NCC(=O)N[C@@H](CC(C)C)C(=O)N[C@@H](CC(C)C)C(=O)N[C@@H](Cc1ccc(O)cc1)C(=O)O	APLNR	calcium signal	agonist	fluorescence		EC50	614 nM
CC(c1ccccc1)(c1ccc(O)cc1)c1ccc(O)cc1	ESR1	reporter gene	antagonist	luciferase		IC50	20700 nM
CC[C@H](C)[C@H](NC(=O)[C@@H]1CCCN1C(=O)[C@H](CCC(=O)O)NC(=O)[C@H](CC(C)C)NC(=O)[C@@H](N)C(C)C)C(=O)N[C@@H](CC(C)C)C(=O)N[C@@H](Cc1c[nH]cn1)C(=O)N[C@@H](CO)C(=O)N[C@H](C(=O)O)[C@@H](C)OP(=O)(O)O	PLK4	binding		MST	pH 8	Kd	34.7 nM
CSCC[C@H](NC(=O)[C@H](CC(C)C)NC(=O)[C@H](CC(C)C)NC(=O)[C@H](CCCNC(=N)N)NC(=O)[C@H](CC(N)=O)NC(=O)[C@H](CCC(=O)O)NC(=O)[C@H](CCCCN)NC(=O)[C@@H](N)CCCCN)C(=O)N[C@@H](CO)C(=O)N[C@@H](C)C(=O)N[C@@H](CCCNC(=N)N)C(=O)N[C@@H](CCC(N)=O)C(=O)NCC(=O)N[C@@H](CC(C)C)C(=O)N[C@@H](CC(C)C)C(=O)N[C@@H](Cc1ccccc1)C(=O)O	APLNR	calcium signal	agonist	fluorescence		EC50	2020 nM
CCCCCc1cc(O)c2c(c1)OC(C)(CCC=C(C)C)C=C2 (centres unmarked)	Sucrase-isomaltase, intestinal (Si, Rattus norvegicus, UniProt P23739)	enzyme activity	inhibitor	absorbance		IC50	540000 nM
CC(C)C[C@H](NC(=O)[C@H](CCCNC(=N)N)NC(=O)[C@H](CCCNC(=N)N)NC(=O)[C@H](CS)NC(=O)[C@H](CCCNC(=N)N)NC(=O)[C@H](CCC(=O)O)NC(=O)[C@H](CCCNC(=N)N)NC(=O)[C@@H](N)CO)C(=O)N[C@@H](Cc1c[nH]cn1)C(=O)N[C@@H](CO)C(=O)N[C@@H](CC(C)C)C(=O)N1CCC[C@H]1C(=O)N[C@@H](CC(C)C)C(=O)N[C@@H](Cc1ccccc1)C(=O)N1CCC[C@H]1C(=O)O	APLNR	calcium signal	agonist	fluorescence		EC50	4.2 nM
CC(C)(c1ccc(O)cc1)c1cccc(C(C)(C)c2ccc(O)cc2)c1	ESR1	reporter gene	antagonist	luciferase		IC50	2580 nM
COc1cc2c(cc1OC)CN(CCc1ccc(NC(=O)c3cccc4c(=O)c5cccc(OC)c5[nH]c34)cc1)CC2	5-hydroxytryptamine receptor 1A (HTR1A, Homo sapiens, UniProt P08908)	cell-free assay				Ki	402 nM
CCCCC1CNC2CCc3ccc(OC)cc3C12 (racemic)	Alpha-2C adrenergic receptor (ADRA2C, Homo sapiens, UniProt P18825)	ligand displacement		radioligand		Ki	622 nM
CC(C)(C)C#Cc1cc(-c2ccnc(N)c2)cc2c(N)n[nH]c12	Inhibitor of nuclear factor kappa-B kinase subunit beta (IKBKB, Homo sapiens, UniProt O14920)	enzyme activity	inhibitor	FRET		IC50	4590 nM
